What was measured:
[1] = system: Vesicular stomatitis virus; test: Antiviral activity against VSV Indiana ATCC VR-158 infected in african green monkey Vero-76 cells after 2 days by plaque reduction assay; assay type: functional, organism-based; conditions: Indiana ATCC VR-158, Vero 76, 48 h
[2] = Cytotoxicity against BHK21 cells assessed as reduction in cell viability after 72 hrs by MTT assay; assay type: cell-based, Mesocricetus auratus, BHK-21; conditions: hamster
Summary of the method: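 BHK cells seeded at 1 × 10^6 cells/mL in MEM-E with L-glutamine, 1 mM sodium pyruvate, kanamycin and 10% FBS. Mock-infected cells exposed to serial dilutions of compound at 37 °C, 5% CO2, run in parallel with the antiviral assays. Viability by MTT at 72 h. CC50 by linear regression vs untreated controls. Mean of three independent determinations.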

[3] = Cytotoxicity against human MT4 cells assessed as reduction in cell proliferation after 96 hrs by MTT assay; assay type: cell-based
Summary of the method: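 MT-4 cells in exponential growth seeded at 1 × 10^5 cells/mL in RPMI-1640 with 10% FBS and penicillin/streptomycin. Cultured with serial compound dilutions at 37 °C, 5% CO2. MTT viability after 96 h. CC50 by linear regression against untreated controls. Mean of three independent determinations.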

[4] = system: Human poliovirus 1 strain Sabin; test: Antiviral activity against Human poliovirus 1 strain Sabin 1 virus infected in african green monkey Vero-76 cells after 2 days by plaque reduction assay; assay type: functional, organism-based; conditions: Enterovirus C, 1, Vero 76, 48 h
Yellow fever virus = test: Antiviral activity against YFV 17-D vaccine (Stamaril Pasteur J07B01) infected in BHK21 cells assessed as protection against virus-induced cytopathic effect after 3 or 4 days by MTT assay; assay type: functional, organism-based; conditions: BHK-21
Summary of the method: (§1)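 BHK-21 (YFV, Reo-1) or MDBK (BVDV) cells seeded at 5 × 10^4 or 3 × 10^4 cells/well and grown overnight to confluence. Monolayers infected at m.o.i. 0.01 in maintenance medium (MEM-Earle, 0.5% inactivated FBS). Serial compound dilutions added 2 h after infection; 37 °C for 3-4 days. Viability read by MTT. EC50 by linear regression versus untreated controls; mean of three determinations.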

[5] = system: Mammalian orthoreovirus 1; test: Antiviral activity against Reovirus 1 ATCC VR- 214 infected in BHK21 cells assessed as protection against virus-induced cytopathic effect after 3 or 4 days by MTT assay; assay type: functional, cell-based; conditions: Mammalian orthoreovirus 1, ATCC VR- 214, BHK-21; summary of the method: as §1
[6] = system: Respiratory syncytial virus; test: Antiviral activity against RSVA2 ATCC VR-1540 infected in african green monkey Vero-76 cells after 5 days by plaque reduction assay; assay type: functional, organism-based; conditions: human respiratory syncytial virus, A2 ATCC VR-1540, Vero 76, 120 h
Coxsackievirus B5 = test: Antiviral activity against CVB-5 virus Faulkner ATCC VR-185 infected in african green monkey Vero-76 cells after 3 days by plaque reduction assay; assay type: functional, organism-based; conditions: Enterovirus B, Faulkner ATCC VR-185, Vero 76, 72 h
Vaccinia virus = test: Antiviral activity against VV Elstree ATCC VR-1549 infected in african green monkey Vero-76 cells after 3 days by plaque reduction assay; assay type: functional, organism-based; conditions: Orthopoxvirus vaccinia, Elstree ATCC VR-1549, Vero 76, 72 h
[7] = system: Bovine viral diarrhea virus 1; test: Antiviral activity against BVDV NADL ATCC VR-534 infected in MDBK cells assessed as protection against virus-induced cytopathic effect after 3 or 4 days by MTT assay; assay type: functional, organism-based; conditions: Bovine viral diarrhea virus isolates and strains, NADL ATCC VR-534, MDBK; summary of the method: as §1
[8] = Cytotoxicity against MDBK cells assessed as reduction in cell viability after 72 hrs by MTT assay; assay type: cell-based, Bos taurus; conditions: cattle
Summary of the method: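 MDBK cells seeded at 6 × 10^5 cells/mL in MEM-E with L-glutamine, 1 mM sodium pyruvate, kanamycin and 10% horse serum. Mock-infected cultures held with serial compound dilutions at 37 °C, 5% CO2. MTT viability read after 72 h. 50% cytotoxic concentration from linear regression as % of untreated controls. Three independent determinations.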

[9] = system: Human immunodeficiency virus 1; test: Antiviral activity against HIV-1 3B infected in human MT4 cells assessed as protection against virus-induced cytopathic effect after 4 days by MTT assay; assay type: functional, organism-based; conditions: Human immunodeficiency virus 1, 3B, MT4, 96 h
Summary of the method: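 MT-4 cells (1 × 10^4/well in RPMI) with or without serial compound dilutions, infected with HIV-1 at 100 CCID50 (m.o.i. 0.01). After 4 days at 37 °C, protection from cytopathogenicity read by MTT. EC50 by linear regression versus untreated controls; mean of three independent determinations.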

Human alphaherpesvirus 1 = test: Antiviral activity against HSV-1 KOS ATCC VR- 1493 infected in african green monkey Vero-76 cells after 3 days by plaque reduction assay; assay type: functional, organism-based; conditions: Human alphaherpesvirus 1, KOS ATCC VR1493, Vero 76, 72 h
[10] = Cytotoxicity against african green monkey Vero 76 cells assessed as reduction in cell viability after 48 to 96 hrs by MTT assay; assay type: cell-based; conditions: chlorocebus sabaeus
Summary of the method: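 Vero-76 cells plated at 4 × 10^5 cells/mL in D-MEM with L-glutamine, kanamycin and 10% FBS. Incubated with serial dilutions of test compounds at 37 °C, 5% CO2 for 48-96 h. Viability by MTT. CC50 by linear regression relative to untreated cells. Mean of three independent runs.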

[11] = Selectivity index, ratio of CC50 for MDBK cells to EC50 for BVDV infected in MDBK cells
[12] = Selectivity index, ratio of CC50 for human GS4.1 cells to EC50 for Hepatitis C virus genotype 1b replicon infected in human GS4.1 cells; assay type: toxicity, cell-based; conditions: read-out: Ratio CC50/EC50
Summary of the method: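 Replicon GS4.1 cells 7.5 × 10^3/well with twofold dilutions (top 75 µM), 72 h at 37 °C. Replication measured by NS4A ELISA (anti-NS4A A-236, peroxidase conjugate, phenylenediamine, A492), with EC50 by four-parameter sigmoidal fit. CC50 from CellTiter 96 AQueous One in the same cells. Index taken as CC50/EC50.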

Hepatitis C virus = test: Antiviral activity against Hepatitis C virus genotype 1b replicon infected in human GS4.1 cells assessed as protection against virus-induced cytopathic effect after […] by ELISA; assay type: functional, organism-based, Hepacivirus hominis
Summary of the method: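 Huh-7 cells carrying the genotype 1b replicon (GS4.1) seeded at 7.5 × 10^3 cells/well in twofold serial compound dilutions (top 75 µM). Replicon-free Huh-7 served as negative control. 72 h at 37 °C. Fixed in acetone-methanol; NS4A ELISA with mouse monoclonal A-236, peroxidase anti-mouse IgG and phenylenediamine; absorbance at 492 nm. EC50 by four-parameter sigmoidal regression of % inhibition.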

[13] = Inhibition of BVDV RNA-dependent RNA polymerase pre-incubated for preincubated for 30 mins before GTP addition and measured after 120 mins by fluorescence based microplate reader assay; design: species or system Bovine viral diarrhea virus 1
Summary of the method: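 His-tagged BVDV NS5BΔ24 (C-terminal 24 residues deleted) from E. coli, Ni-NTA purified, 500 ng/reaction. Assay uses poly(rC) 10 µg/mL template, oligo(rG)12 0.1 µg/mL primer and 80 µM GTP. Buffer is 20 mM Tris pH 7.0, 5 mM MgCl2, 25 mM NaCl, 1 mM DTT, 5% DMSO. Threefold compound dilutions, 30 min RT preincubation, 120 min at 37 °C, EDTA stop. Product read by PicoGreen fluorescence (ex 480/em 520), as % residual activity.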

[14] = Cytotoxicity against human GS4.1 cells assessed as reduction in cell viability after 72 hrs by Cell Titer 96 aqueous one solution cell proliferation assay; assay type: cell-based
Summary of the method: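 GS4.1 cells (Huh-7 carrying an HCV genotype 1b replicon, grown with 0.5 mg/mL G418) seeded at 7.5 × 10^3 cells/well with twofold serial dilutions, top 75 µM. Incubated 72 h at 37 °C, 5% CO2. Viability by CellTiter 96 AQueous One. CC50 from % cytotoxicity vs concentration.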

Row | Compound | EC50 [1] | CC50 at 72 h [2] | CC50 at 96 h [3] | EC50 [4] | EC50 (Yellow fever virus) | EC50 [5] | EC50 [6] | EC50 (Coxsackievirus B5) | EC50 (Vaccinia virus) | EC50 [7] | CC50 at 72 h [8] | EC50 [9] | EC50 (Human alphaherpesvirus 1) | CC50 [10] | Ratio CC50/EC50 [11] | selectivity ratio [12] | EC50 (Hepatitis C virus) | IC50 [13] | CC50 at 72 h [14]
1 | CC(C)c1nc2c(Cl)c3ncccc3cc2[nH]c1=O | > 100 µM | > 100 µM | > 100 µM | > 100 µM | > 100 µM | > 100 µM | > 100 µM | > 100 µM | > 100 µM | > 100 µM | > 100 µM | > 100 µM | > 100 µM | > 100 µM |  |  |  |  | 
2 | O=c1[nH]c2cc3cccnc3c(Cl)c2nc1-c1ccccc1 | > 100 µM | > 100 µM | 61 µM | > 100 µM | > 100 µM | > 100 µM | > 100 µM | > 100 µM | > 100 µM | 5 µM | > 100 µM | > 61 µM | > 100 µM | > 100 µM | >20 | 1 | > 11 µM |  | 
3 | O=c1[nH]c2cc3cccnc3c(Cl)c2nc1Cc1ccccc1 | > 88 µM | > 100 µM |  | > 88 µM | > 100 µM | > 100 µM | > 88 µM | > 88 µM | > 88 µM | 2.6 µM | > 100 µM | > 15 µM | > 88 µM | 88 µM | >34 | 1 | > 65 µM |  | 
4 | c1csc(-c2nc3cc4cccnc4cc3n2C2CCCCC2)c1 | > 15 µM | 45 µM | 18 µM | > 15 µM | > 45 µM | > 45 µM | > 15 µM | > 15 µM | > 15 µM | 65 µM | > 100 µM | > 18 µM | > 15 µM | 15 µM |  |  |  |  | 
5 | COc1nc2cc3cccnc3c(Cl)c2nc1-c1cccs1 | > 100 µM | > 100 µM | > 100 µM | > 100 µM | > 100 µM | > 100 µM | > 100 µM | > 100 µM | > 100 µM | 1.3 µM | > 100 µM | > 100 µM | > 100 µM | > 100 µM |  |  |  | 0.64 µM | 
6 | c1ccc(-c2nc3cc4cccnc4cc3n2C2CCCCC2)cc1 | > 35 µM | > 100 µM | 50 µM | > 35 µM | > 100 µM | 67 µM | > 35 µM | > 35 µM | > 35 µM | 29 µM | > 100 µM | > 50 µM | > 35 µM | 35 µM |  |  |  |  | 
7 | c1ccc(Cc2nc3cc4cccnc4cc3n2CC2CCCCC2)cc1 | > 25 µM | 71 µM | 10 µM | > 25 µM | > 71 µM | > 71 µM | > 25 µM | > 25 µM | > 25 µM | 10 µM | > 100 µM | > 10 µM | > 25 µM | 25 µM |  |  |  |  | 
8 | O=c1[nH]c2cc3cccnc3c(Cl)c2nc1-c1cccs1 | > 100 µM | > 100 µM | > 100 µM | > 100 µM | > 100 µM | > 100 µM | > 100 µM | > 100 µM | > 100 µM | 6 µM | > 100 µM | > 100 µM | > 100 µM | > 100 µM | >16 | 3 | 7.5 µM |  | 21 µM
9 | CCCn1c(-c2ccccc2)nc2cc3cccnc3cc21 | > 90 µM | > 100 µM | 62 µM | > 90 µM | > 100 µM | > 100 µM | > 90 µM | 13 µM | > 90 µM | > 100 µM | > 100 µM | > 62 µM | > 90 µM | 90 µM |  |  |  |  | 
10 | CCCn1c(=O)c(-c2ccccc2)nc2cc3cccnc3c(Cl)c21 | > 50 µM | > 100 µM | 40 µM | > 50 µM | > 100 µM | > 100 µM | > 50 µM | 7 µM | > 50 µM | 33 µM | 40 µM | > 40 µM | > 50 µM | 50 µM |  |  |  |  | 
11 | O=c1c(-c2ccccc2)nc2cc3cccnc3c(Cl)c2n1CC1CCCCC1 | > 20 µM | 15 µM | 23 µM | > 20 µM | > 15 µM | > 15 µM | > 20 µM | > 20 µM | > 20 µM | 4 µM | 50 µM | > 23 µM | > 20 µM | 20 µM |  |  |  |  | 
12 | O=c1c(-c2ccccc2)nc2cc3cccnc3c(Cl)c2n1C1CCCCC1 | > 70 µM | > 100 µM | 48 µM | > 70 µM | > 100 µM | > 100 µM | > 70 µM | > 70 µM | > 70 µM | 4 µM | > 100 µM | > 48 µM | > 70 µM | 70 µM |  |  |  |  | 

Reference: ChEMBL document CHEMBL3734708, “Synthesis, cytotoxicity and antiviral evaluation of new series of imidazo[4,5-g]quinoline and pyrido[2,3-g]quinoxalinone derivatives” (Eur J Med Chem, 2015)
